# Bioassay records: PubChem, The Scripps Research Institute Molecular Screening Center
# Hits are enriched below; roughly 1.6% of the tested compounds scored in any of these assays.
# ABHD4 inh = inhibitors of mouse ABHD4; purified mABHD4, FP-Rh probe fluorescence polarization; 370,000 tested, 0.54% active; inhibition, % at 8.92 µM;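 active means inhibition exceeding the mean over every tested compound plus 3 SD, cut at about 30% in these data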
# Target sequence (Q8VD66 whole entry, looked up): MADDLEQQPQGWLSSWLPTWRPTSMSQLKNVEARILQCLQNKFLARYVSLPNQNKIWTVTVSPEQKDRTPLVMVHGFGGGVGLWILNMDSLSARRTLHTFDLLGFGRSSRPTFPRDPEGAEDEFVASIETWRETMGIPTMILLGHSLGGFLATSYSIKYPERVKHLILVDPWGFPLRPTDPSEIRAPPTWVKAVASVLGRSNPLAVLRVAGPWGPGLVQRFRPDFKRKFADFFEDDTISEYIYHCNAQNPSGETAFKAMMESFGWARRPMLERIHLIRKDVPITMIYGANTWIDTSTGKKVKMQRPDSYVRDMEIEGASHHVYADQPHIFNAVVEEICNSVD
#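 Test system: mouse ABHD4 enzyme, wild type. Reagent: FP-Rh fluorescent activity-based probe, added after compound pre-incubation. Timing: pre-incubation 45 min, probe exposure 60 min, at 25 °C. Technique: FP readout, ex 525 nm / em 598 nm. Benchmarks: high control S159A mutant with DMSO, low control median of compound wells.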
# HTRA1 inh = HTRA1 (human) protease inhibition; Q92743; 340,000 tested, 0.5% active; inhibition, % at 5.96 µM; recombinant HTRA1, FP-rhodamine activity-based probe, fluorescence polarization; in the data active means inhibition above about 36%
# TCR CD3 inh = human TCR-CD3 binding inhibition | TAMRA-labeled TCR probe fluorescence, biochemical | inhibition, % at 9.4 µM | 360,000 tested, 0.37% active | AID 651800;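 further: recombinant mutant TCR 2C K166C tagged with TAMRA read by polarization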
# SIAE primary = inhibitors of human sialic acid acetylesterase SIAE; Q9HAT2; 370,000 tested, 0.69% active; inhibition, % at 9.66 µM; SIAE FP-Rh probe binding, fluorescence polarization;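 active means inhibition above a cutoff: mean of compounds within the control limits plus 3 SD of those, cut at about 17% in these data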
# DAGLB inhibitor = blocks human DAGLB lipase activity; Q8NCG7; HEK293T DAGLB membrane lysate, EnzChek fluorogenic substrate; inhibition, % at 5.17 µM; 340,000 tested, 0.059% active; AID 504411; in the data active means inhibition above about 34%
# BSA TAMRA ctr = counter-screen for TCR-CD3 interaction inhibitors: BSA probe | AID 652035 | inhibition, % at 9.4 µM | shares compounds with TCR CD3 inh | TAMRA-labeled BSA probe fluorescence counterscreen | 1,200 tested, 10% active; in the data active means inhibition above about 23%
# TCR-CD3 inh conf = TCR-CD3 interaction inhibition, confirmation. 1,200 tested, 48% active. inhibition, % at 9.4 µM. shares compounds with TCR CD3 inh. AID 652036. TAMRA-labeled TCR probe fluorescence binding assay
# mABHD4 conf = ABHD4 (mouse) inhibition, FP confirmation; purified mABHD4, FP-Rh probe fluorescence polarization; 1,800 tested, 55% active; inhibition, % at 8.92 µM; shares compounds with ABHD4 inh;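 active means mean inhibition across replicates above the hit cutoff set in the primary screen, cut at about 30% in these data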
# Numbers stand for hits; 0 = inactive; - = no result given. Unless noted, no stated cut-off is given here; in the data, active means inhibition above about 19%; inactive means the rest.
SMILES,ABHD4 inh,HTRA1 inh,TCR CD3 inh,SIAE primary,DAGLB inhibitor,BSA TAMRA ctr,TCR-CD3 inh conf,others
O=C(Nc1cccnc1)c1ccc2nc(-c3ccccc3)c(-c3ccccc3)nc2c1,0,0,0,0,0,-,-,
COc1cc(/C=C\C(=O)NCc2ccc3c(c2)cc(C)n3C)cc(OC)c1OC,0,0,31,0,0,0,0,
COP1(=O)CCOCC[C@H](CC(C)C)NC(=O)[C@H](CC(C)C)N1 (stereo partly drawn),0,-,-,0,-,-,-,
O=C(N/N=C/c1ccc[nH]1)c1cc2ccccc2cc1O,0,0,0,0,0,-,-,
COc1ccc(CN2CCC(CNC(=O)NC(C)C)CC2)cc1,0,-,-,0,-,-,-,
COc1ccc(C=NNC(=O)c2ccccc2NS(=O)(=O)c2cccs2)cc1O,0,0,0,0,0,-,-,
Cc1c(OC(C(=O)O)c2ccccc2)ccc2c1oc(=O)c1ccccc12 (stereo not drawn),0,0,19,0,0,0,0,
O=c1[nH]c(=S)[nH]c2c1C(c1ccc(Br)cc1)c1c([nH]c(=S)[nH]c1=O)O2,0,0,22,0,0,0,0,
CC(=O)Nc1ccc(NC(=O)CC(c2ccccc2)c2ccccc2)cc1,0,0,114,0,0,23,0,
CCCOc1ccc(/C=N/NC(=S)Nc2ccccc2[N+](=O)[O-])c(O)c1,39,-,27,0,-,0,0,mABHD4 conf=36
Cc1ccc(NC(=O)C2CC3CCC2C3)cc1 (stereo not drawn),0,-,-,0,-,-,-,
O=C(CN1C(=O)C2(OCCCO2)c2ccccc21)NCc1ccccc1Cl,0,-,-,0,-,-,-,
CCOc1cc(/C=N/NS(=O)(=O)c2ccccc2)ccc1OS(=O)(=O)c1ccc(C)cc1,0,0,0,0,0,-,-,
COc1ccccc1OCC(=O)N/N=C/C=C/c1ccc([N+](=O)[O-])o1,0,0,27,0,0,0,0,
OC(c1ccc(F)cc1)c1nc(-c2ccncc2)cs1 (stereo not drawn),0,-,46,0,-,0,0,
CCCCCCC12C(=Cc3cc(C)ccc31)c1ccccc1C(CC(=O)NCc1ccccc1)N2C(=O)OC (stereo not drawn),0,-,0,0,-,-,-,
OC(c1ccc(F)c(F)c1)c1nc(-c2ccncc2)cs1 (stereo not drawn),0,-,0,0,-,-,-,
CN(C)c1ccc(-c2nc3ncc(Cl)cc3[nH]2)cc1,0,-,-,0,-,-,-,
Cc1ccc(S(=O)(=O)N2CCC(C(=O)NNC(=O)c3ccccc3O)CC2)cc1,0,0,52,0,0,0,36,
Cc1ccc(O)c(C=Nc2cc(C)ccc2O)c1,-,0,-,-,0,-,-,
CC(=O)Nc1cccc(NC(=O)COc2ccccc2C)c1,0,0,21,0,0,0,0,
COC(=O)C1=C(O)/C(=C\c2ccc(CNC(=O)C(=O)Nc3ccc(C)c(C)c3)o2)N=C1C,0,0,0,0,0,-,-,
COc1ccc(C(=O)N/N=C\c2ccc(OC)c(COc3ccccc3Br)c2)c(OC)c1,0,0,26,0,0,0,32,
O=C(Cc1ccccc1)N/N=C/c1cc(Br)cc(Br)c1O,0,0,23,0,0,0,25,
O=C(COCc1ccccc1)N1CC[C@H]2[C@H](CCCN2Cc2ccc(F)cc2)C1,0,-,-,0,-,-,-,
SMILES,ABHD4 inh,HTRA1 inh,TCR CD3 inh,SIAE primary,DAGLB inhibitor,BSA TAMRA ctr,TCR-CD3 inh conf,others
c1ccc(C2OC3c4cccc5cccc(c45)C3N2c2ccccc2)cc1 (stereo not drawn),48,0,25,0,0,0,0,mABHD4 conf=0
COc1ccc(OC)c(NC(=O)Nc2c(O)ccc3ccccc23)c1,0,0,0,0,0,-,-,
NC(=O)[C@@H]1CC2(CC(c3cccc(NC(=O)CC(c4ccccc4)c4ccccc4)c3)=NO2)CN1C(=O)COc1ccc(Cl)cc1 (stereo partly drawn),0,0,32,0,0,0,31,
O=C(Cc1nnc(NC(=O)c2ccccc2)s1)N/N=C/c1ccc(O)cc1,0,0,0,0,0,-,-,
COc1ccc(CNC(=O)C2CCCN(c3nc4ccccc4o3)C2)cc1 (stereo not drawn),0,-,-,0,-,-,-,
Cc1onc(-c2ccccc2Cl)c1C(=O)NCc1ccc2c(c1)cc(C)n2C,30,0,34,0,0,0,0,mABHD4 conf=0
COC(=O)[C@]1(C#N)CC(=O)N(Cc2ccc(Cl)cc2)[C@@H]1c1ccc(OC)cc1,0,-,-,0,-,-,-,
CCOc1cc(/C=N/NC(=O)COc2ccc(Cl)cc2)ccc1OS(=O)(=O)c1ccccc1,0,0,28,0,0,24,35,
COc1ccc(Cl)cc1C(=O)NC(=S)Nc1cc(-c2nc3ccccc3[nH]2)ccc1C,0,0,47,0,0,0,0,
O=c1c2sccc2[nH]c(=S)n1Cc1ccccc1,0,0,0,0,0,-,-,
C[C@H](CO)N1C[C@H](C)[C@H](CN(C)S(=O)(=O)c2cn(C)cn2)Oc2ccc(NC(=O)Nc3ccc(C(F)(F)F)cc3)cc2CC1=O,0,0,0,0,0,-,-,
COc1ccc(Cn2ccc3ccc(-c4ccc5ccn(Cc6ccc(C#N)cc6)c5c4)cc32)cc1,0,-,-,0,-,-,-,
COC(=O)C1CN(Cc2cn(Cc3ccc(C)cc3)nn2)CCS(=O)(=O)N1Cc1ccc(C)cc1 (stereo not drawn),0,-,-,0,-,-,-,
COCCCNC1=C(Cl)C(=O)c2ccccc2C1=O,0,0,0,0,0,-,-,
COc1ccc(C(C(=O)N(C)C2CCCC2)N(Cc2ccc(F)cc2)C(=O)c2csc(N3CCOCC3)n2)cc1OC (stereo not drawn),0,-,-,0,-,-,-,
C[C@@H]1CN([C@@H](C)CO)C(=O)Cc2cc(NC(=O)Nc3ccc(C(F)(F)F)cc3)ccc2O[C@@H]1CN(C)S(=O)(=O)c1ccc(Cl)cc1,0,0,48,0,0,0,26,
COc1ccccc1/C=N/N1C(=O)c2cccc3cccc(c23)C1=O,0,0,32,0,0,33,19,
